Test results reported in publication PMC4300256 (Aquatic toxicology (Amsterdam, Netherlands), 2014).
Read-outs that look alike come from different tables or passages of the source.

What was measured:
[1] = target: T1, RyR1 (Fundulus heteroclitus, UniProt A0A3Q2R0L4); assay: Ca^2+ induced [^3H]Ry binding; format: biochemical; settings: NBH and SC killifish; 10 nM [^3H]Ry
In short: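 Skeletal muscle microsomes (≥4 fish pooled per population), 100 µg ml−1, with 10 nM [3H]Ry in 250 KCl/15 NaCl/20 HEPES mM buffer (pH 7.1), 25°C, 16 h. Free Ca2+ 0.25–10,000 µM set with CaCl2/EGTA. Nonspecific binding: 1000-fold unlabeled ryanodine plus 200 µM EGTA. GF/B filtration, scintillation counting. Bell-shaped curve fit. 2–4 biological replicates, each run in triplicate or quadruplicate.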

[2] = target: T1, RyR1; assay: PCB 95 induced [^3H]Ry binding; format: biochemical; settings: for maximum response achieved, [^3H]Ry binding: 8 nM [^3H]Ry, 50 µM CaCl2; for EC50: read-out: half-maximal effect concentration (EC50)
In short: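 Pooled skeletal muscle microsomes, 40 µg ml−1, were incubated with 8 nM [3H]Ry and 50 µM CaCl2 in RyR buffer (pH 7.1) at 25°C for 16 h. Test compound 0.01–20 µM in 0.5% DMSO; solvent control was 0.5% DMSO. After filtration and scintillation counting, specific binding was taken as a percent of the DMSO control and fitted by sigmoidal dose-response. 2–4 biological replicates, each in triplicate or quadruplicate.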

[3] = target: T1, RyR1; format: binding; settings: two-site model, estimate ± SE

T1 sequence (A0A3Q2R0L4 1-4852): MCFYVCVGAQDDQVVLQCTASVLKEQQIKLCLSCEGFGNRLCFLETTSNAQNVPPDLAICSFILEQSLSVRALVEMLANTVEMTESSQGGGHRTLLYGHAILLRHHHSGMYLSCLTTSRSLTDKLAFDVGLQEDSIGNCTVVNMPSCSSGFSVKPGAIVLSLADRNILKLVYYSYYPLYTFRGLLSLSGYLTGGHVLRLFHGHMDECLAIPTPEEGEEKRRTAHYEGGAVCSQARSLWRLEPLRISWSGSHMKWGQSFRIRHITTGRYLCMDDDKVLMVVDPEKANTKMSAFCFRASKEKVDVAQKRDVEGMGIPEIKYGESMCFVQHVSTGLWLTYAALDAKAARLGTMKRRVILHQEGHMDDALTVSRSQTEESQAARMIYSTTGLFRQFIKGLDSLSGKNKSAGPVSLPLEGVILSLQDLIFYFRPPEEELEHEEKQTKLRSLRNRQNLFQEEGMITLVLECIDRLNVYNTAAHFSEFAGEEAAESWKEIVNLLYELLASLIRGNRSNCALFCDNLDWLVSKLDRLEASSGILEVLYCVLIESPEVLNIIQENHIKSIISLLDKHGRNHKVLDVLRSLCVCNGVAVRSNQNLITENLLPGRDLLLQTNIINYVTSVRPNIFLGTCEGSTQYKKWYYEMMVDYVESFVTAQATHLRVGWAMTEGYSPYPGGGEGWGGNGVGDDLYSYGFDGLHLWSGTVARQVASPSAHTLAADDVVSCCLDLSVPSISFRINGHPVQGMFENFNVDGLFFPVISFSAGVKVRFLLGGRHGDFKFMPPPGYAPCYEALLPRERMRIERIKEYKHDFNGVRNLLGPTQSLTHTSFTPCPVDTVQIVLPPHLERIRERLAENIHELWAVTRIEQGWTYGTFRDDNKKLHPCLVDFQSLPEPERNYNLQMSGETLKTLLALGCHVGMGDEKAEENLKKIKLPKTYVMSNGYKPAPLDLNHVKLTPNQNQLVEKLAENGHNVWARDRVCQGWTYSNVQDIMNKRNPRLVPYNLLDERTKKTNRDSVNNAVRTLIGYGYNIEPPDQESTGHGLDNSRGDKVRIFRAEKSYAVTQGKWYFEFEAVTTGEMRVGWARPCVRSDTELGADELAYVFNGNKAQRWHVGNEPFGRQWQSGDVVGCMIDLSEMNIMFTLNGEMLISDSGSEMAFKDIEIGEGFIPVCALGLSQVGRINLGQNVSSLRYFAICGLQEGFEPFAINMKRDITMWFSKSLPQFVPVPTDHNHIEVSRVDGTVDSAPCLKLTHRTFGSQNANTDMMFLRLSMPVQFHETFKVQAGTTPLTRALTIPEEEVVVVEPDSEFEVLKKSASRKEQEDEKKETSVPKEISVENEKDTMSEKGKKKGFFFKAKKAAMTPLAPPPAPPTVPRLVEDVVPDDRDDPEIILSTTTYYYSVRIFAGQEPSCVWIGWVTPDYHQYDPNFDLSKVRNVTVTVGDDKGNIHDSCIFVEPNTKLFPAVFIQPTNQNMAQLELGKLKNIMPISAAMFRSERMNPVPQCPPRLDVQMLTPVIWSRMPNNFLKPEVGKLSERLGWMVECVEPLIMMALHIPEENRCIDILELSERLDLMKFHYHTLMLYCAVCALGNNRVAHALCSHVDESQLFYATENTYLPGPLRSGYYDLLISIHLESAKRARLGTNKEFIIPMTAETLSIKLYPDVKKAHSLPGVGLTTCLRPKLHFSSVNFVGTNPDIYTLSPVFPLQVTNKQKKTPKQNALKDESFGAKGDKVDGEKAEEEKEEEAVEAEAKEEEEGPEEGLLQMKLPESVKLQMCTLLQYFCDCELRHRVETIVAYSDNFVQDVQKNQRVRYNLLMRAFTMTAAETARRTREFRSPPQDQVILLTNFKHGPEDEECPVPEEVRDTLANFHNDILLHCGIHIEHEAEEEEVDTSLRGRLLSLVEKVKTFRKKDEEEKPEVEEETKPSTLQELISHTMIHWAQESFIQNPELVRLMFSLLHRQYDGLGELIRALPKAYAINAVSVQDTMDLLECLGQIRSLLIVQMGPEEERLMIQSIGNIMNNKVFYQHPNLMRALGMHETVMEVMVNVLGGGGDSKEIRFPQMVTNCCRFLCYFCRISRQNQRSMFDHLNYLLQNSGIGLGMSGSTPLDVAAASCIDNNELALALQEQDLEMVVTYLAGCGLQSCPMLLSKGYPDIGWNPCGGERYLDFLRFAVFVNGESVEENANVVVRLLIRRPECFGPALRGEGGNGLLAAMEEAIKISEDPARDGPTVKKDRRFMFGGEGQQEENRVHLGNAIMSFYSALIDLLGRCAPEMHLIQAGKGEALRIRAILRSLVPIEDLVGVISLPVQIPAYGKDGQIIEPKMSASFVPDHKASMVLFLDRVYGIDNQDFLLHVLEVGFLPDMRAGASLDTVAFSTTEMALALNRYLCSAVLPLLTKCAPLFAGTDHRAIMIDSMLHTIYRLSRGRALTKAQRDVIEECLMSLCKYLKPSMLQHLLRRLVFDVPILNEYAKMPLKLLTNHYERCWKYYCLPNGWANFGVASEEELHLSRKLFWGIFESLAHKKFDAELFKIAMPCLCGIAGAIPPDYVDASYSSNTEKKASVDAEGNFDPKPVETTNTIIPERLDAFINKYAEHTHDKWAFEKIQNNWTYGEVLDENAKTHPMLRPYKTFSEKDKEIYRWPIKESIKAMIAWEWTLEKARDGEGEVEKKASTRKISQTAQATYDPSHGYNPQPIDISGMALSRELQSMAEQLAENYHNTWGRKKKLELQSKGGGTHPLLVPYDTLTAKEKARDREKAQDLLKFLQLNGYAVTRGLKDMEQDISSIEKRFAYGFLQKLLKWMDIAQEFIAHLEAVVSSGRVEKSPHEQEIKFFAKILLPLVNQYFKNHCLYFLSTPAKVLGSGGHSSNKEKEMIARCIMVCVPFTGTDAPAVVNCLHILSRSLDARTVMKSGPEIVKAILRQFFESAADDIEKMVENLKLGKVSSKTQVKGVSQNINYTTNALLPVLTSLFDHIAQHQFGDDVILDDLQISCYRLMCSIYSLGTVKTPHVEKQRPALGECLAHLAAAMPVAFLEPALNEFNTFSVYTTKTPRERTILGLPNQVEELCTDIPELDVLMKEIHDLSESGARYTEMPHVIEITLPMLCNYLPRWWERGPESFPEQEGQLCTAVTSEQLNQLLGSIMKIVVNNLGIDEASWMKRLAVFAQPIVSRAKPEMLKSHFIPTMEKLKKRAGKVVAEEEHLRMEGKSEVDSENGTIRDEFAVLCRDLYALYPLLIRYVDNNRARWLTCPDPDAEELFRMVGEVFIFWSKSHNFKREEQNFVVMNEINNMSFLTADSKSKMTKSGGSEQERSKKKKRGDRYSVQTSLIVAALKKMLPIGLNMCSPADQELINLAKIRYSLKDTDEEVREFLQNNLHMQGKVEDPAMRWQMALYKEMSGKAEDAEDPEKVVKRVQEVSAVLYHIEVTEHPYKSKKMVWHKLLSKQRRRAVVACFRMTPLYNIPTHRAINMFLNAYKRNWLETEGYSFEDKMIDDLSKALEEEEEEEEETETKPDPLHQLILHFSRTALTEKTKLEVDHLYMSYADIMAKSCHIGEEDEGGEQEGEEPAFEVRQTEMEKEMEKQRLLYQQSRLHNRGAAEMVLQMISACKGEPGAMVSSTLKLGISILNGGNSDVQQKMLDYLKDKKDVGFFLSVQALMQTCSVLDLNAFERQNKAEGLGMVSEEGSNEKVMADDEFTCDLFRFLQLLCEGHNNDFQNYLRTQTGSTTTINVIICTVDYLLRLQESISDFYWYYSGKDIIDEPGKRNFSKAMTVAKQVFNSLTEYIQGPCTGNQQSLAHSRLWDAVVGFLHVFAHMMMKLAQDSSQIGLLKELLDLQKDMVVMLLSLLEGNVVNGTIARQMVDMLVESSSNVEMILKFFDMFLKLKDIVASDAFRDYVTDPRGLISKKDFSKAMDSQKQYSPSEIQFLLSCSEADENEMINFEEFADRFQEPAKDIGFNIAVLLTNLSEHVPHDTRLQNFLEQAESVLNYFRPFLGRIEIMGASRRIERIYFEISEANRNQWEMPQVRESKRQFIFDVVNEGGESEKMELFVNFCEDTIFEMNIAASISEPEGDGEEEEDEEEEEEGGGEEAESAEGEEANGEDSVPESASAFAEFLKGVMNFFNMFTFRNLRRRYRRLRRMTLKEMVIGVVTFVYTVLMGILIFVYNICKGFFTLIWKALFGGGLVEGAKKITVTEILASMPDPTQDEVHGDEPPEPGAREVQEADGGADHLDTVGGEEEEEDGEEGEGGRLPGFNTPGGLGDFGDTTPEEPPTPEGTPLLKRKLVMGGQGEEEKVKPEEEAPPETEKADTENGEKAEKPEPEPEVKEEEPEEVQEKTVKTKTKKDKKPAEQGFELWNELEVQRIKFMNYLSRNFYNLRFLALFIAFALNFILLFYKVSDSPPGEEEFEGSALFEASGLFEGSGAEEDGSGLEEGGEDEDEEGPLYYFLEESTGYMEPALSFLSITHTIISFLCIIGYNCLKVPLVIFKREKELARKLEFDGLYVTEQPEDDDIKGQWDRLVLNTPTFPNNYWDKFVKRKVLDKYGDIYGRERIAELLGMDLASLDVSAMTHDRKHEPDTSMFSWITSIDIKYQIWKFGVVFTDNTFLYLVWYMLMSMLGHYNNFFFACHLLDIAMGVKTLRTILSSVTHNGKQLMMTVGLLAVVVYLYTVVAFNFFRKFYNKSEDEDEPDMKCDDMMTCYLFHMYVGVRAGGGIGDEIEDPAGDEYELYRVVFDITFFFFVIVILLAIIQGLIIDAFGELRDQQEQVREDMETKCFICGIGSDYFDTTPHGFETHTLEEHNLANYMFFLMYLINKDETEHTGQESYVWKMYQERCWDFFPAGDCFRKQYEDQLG

[Ca+2] [Ca^2+]
Ca^2+ levels leading to receptor activation [1]: below 250 µM
Ca^2+ levels leading to receptor inactivation [1]: above 500 µM

Clc1ccc(Cl)c(-c2c(Cl)ccc(Cl)c2Cl)c1 [PCB 95]
EC10 ([2]; NBH killifish skeletal muscle): 9.23 nM
maximum response achieved, [^3H]Ry binding ([2]; NBH killifish skeletal muscle): 301 % of the DMSO control
EC10 ([2]; SC killifish skeletal muscle): 4.11 nM
maximum response achieved, [^3H]Ry binding ([2]; SC killifish skeletal muscle): 248 % of the DMSO control
EC50 ([2]; NBH killifish skeletal muscle, 95% CI 77.7–119.1): 96.2 nM
EC50 ([2]; SC killifish skeletal muscle, 95% CI 36.6–84.6): 55.6 nM

CC(C)[C@@]1(O)[C@@H](OC(=O)c2ccc[nH]2)[C@@]2(O)[C@@]3(C)C[C@]4(O)O[C@@]5([C@H](O)[C@@H](C)CC[C@]35O)[C@@]2(O)[C@@]14C [[^3H]Ry, ryanodine]
High Affinity Bmax ([3]; NBH killifish skeletal muscle): 1.63 ± 0.32 pmol/mg
Low Affinity Bmax ([3]; NBH killifish skeletal muscle): 6.69 ± 0.92 pmol/mg
High Affinity Bmax ([3]; SC killifish skeletal muscle): 1.47 ± 0.31 pmol/mg
Low Affinity Bmax ([3]; SC killifish skeletal muscle, 95% CI 0.81 to 5.05): 2.93 ± 1.07 pmol/mg
